Results collected from several papers.
Compare with care: the assays were run in different laboratories.
Technique: competition with immobilised ligand
RPS6KA3 N-terminal kinase domain: Ribosomal protein S6 kinase alpha-3, N-terminal kinase domain (RPS6KA3, Homo sapiens, UniProt P51812)
RPS6KA3 C-terminal kinase domain: Ribosomal protein S6 kinase alpha-3, C-terminal kinase domain (RPS6KA3, Homo sapiens, UniProt P51812)

FC(F)(F)Oc1cccc(-c2cnc3ccc(-c4ccncc4)nn23)c1 — remaining binding (RPS6KA3 N-terminal kinase domain; binding; 5 µM): 57%
Nc1ncc2c(n1)-c1c([nH]c3ccc(C#CC4CC4)cc13)CCCC2 — remaining binding (RPS6KA3 N-terminal kinase domain; binding; 1 µM): 73%
CN(c1nccc(-c2cnn3ncccc23)n1)C1CC1 — remaining binding (RPS6KA3 N-terminal kinase domain; binding; 1 µM): 100%
CC1=C(C#N)[C@@H](c2ccc3[nH]nc(C)c3c2)C(C#N)=C(c2ccc(Cl)cc2)N1 — remaining binding (RPS6KA3 C-terminal kinase domain; cell-free assay; 1 µM): 86.2%
CN(CCCC(F)(F)F)c1nccc(-c2cnn3ncccc23)n1 — remaining binding (RPS6KA3 N-terminal kinase domain; binding; 1 µM): 100%
CCCOc1ccc([C@H]2[C@H](C(=O)O)[C@@H](c3ccc4c(c3)OCO4)CN2CC(=O)Nc2c(CC)cccc2CC)cc1 — remaining binding (RPS6KA3 N-terminal kinase domain; cell-free assay; 1 µM): 72%
O=C(NCCCN1CCOCC1)c1ccc(Nc2nccc(-c3cc4ccccc4s3)n2)cc1 — remaining binding (RPS6KA3 C-terminal kinase domain; binding; 1 µM): 73%
CN(C)c1ncc(F)c(-c2cnn3ncccc23)n1 — remaining binding (RPS6KA3 C-terminal kinase domain; binding; 1 µM): 68%
CC(C)(C)c1ccc(-c2nc(CBr)nn2-c2cccc(O)c2)cc1 — remaining binding (RPS6KA3 N-terminal kinase domain; cell-free assay; 10 µM): 74%
O=C(c1ccc(Nc2ncc(Cl)c(-c3ccc(Cl)s3)n2)cc1)N1CCC(N2CCCC2)CC1 — remaining binding (RPS6KA3 C-terminal kinase domain; binding; 1 µM): 100%
Cc1nccc(COC(=O)N2C[C@@H]3[C@@H](CNC(=O)c4ccc5[nH]nnc5c4)[C@@H]3C2)n1 — remaining binding (RPS6KA3 C-terminal kinase domain; cell-free assay; 1 µM): 86%
CC1CCCN1c1nccc(-c2cnn3ncccc23)n1 (stereo not drawn) — remaining binding (RPS6KA3 C-terminal kinase domain; binding; 1 µM): 100%
O=C(NCc1ncc(C(F)(F)F)cc1Cl)c1ccc2c(c1)C1(CCS(=O)(=O)CC1)[C@@H](C1CC1)N2S(=O)(=O)c1ccc(F)cc1 — remaining binding (RPS6KA3 C-terminal kinase domain; cell-free assay; 1 µM): 82%
O=C(NCC1CCOCC1)c1n[nH]cc1NC(=O)c1c(F)cccc1F — remaining binding (RPS6KA3 N-terminal kinase domain; binding; 1 µM): 78%
O=C(O)c1cc(-c2ccc(C3CCNCC3)cc2)c2ccc(-c3ccc(C(F)(F)F)cc3)cc2c1 — remaining binding (RPS6KA3 C-terminal kinase domain; cell-free assay; 1 µM): 80%
COc1cnc(Nc2cccc(S(N)(=O)=O)c2)nc1N1CCN(c2ccccc2)CC1 — remaining binding (RPS6KA3 C-terminal kinase domain; binding; 1 µM): 81%
COc1ccnn2ncc(-c3ccnc(N(C)C)n3)c12 — remaining binding (RPS6KA3 N-terminal kinase domain; binding; 1 µM): 85%
O=C(O)[C@H]1[C@H](Cn2nnc3ccccc3c2=O)CC[C@@H]1C(=O)c1ccc(OCCC2CCOCC2)cc1 — remaining binding (RPS6KA3 N-terminal kinase domain; cell-free assay; 1 µM): 81%
